Experimental data reported in ChEMBL document CHEMBL1140069, “In vitro antifungal activity of polyfunctionalized 2-(hetero)arylquinolines prepared through imino Diels-Alder reactions” (2008).
Converted amounts (≈) assume the structure as drawn.

Experiments:
Type in all cases: functional
[1] = test system: Cryptococcus neoformans; experiment: Antimicrobial activity against Cryptococcus neoformans IM 031631 isolate at 50 ug/ml after 48 hrs
How it was run: (§1)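 Percent growth inhibition in 96-well microplates. Compound stocks in DMSO (≤2%) were diluted in RPMI-1640 to final 100–6.25 µg/mL, and 100 µL inoculum was added (final 200 µL). Controls were a growth well (inoculum with matching DMSO, no compound) and a sterility well (no inoculum). Inhibition was calculated against growth and sterility wells.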

[2] = test system: Cryptococcus neoformans; experiment: Antimicrobial activity against Cryptococcus neoformans IM 983036 isolate at 50 ug/ml after 48 hrs
How it was run: (§2)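 Clinical Cryptococcus isolates kept on Sabouraud-dextrose agar slopes; inoculum 1–5 × 10³ CFU/mL. Quinoline DMSO stocks were diluted in RPMI-1640 to final 100–6.25 µg/mL, with DMSO ≤2%. An equal volume of inoculum was added (200 µL per well). Run in triplicate.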

[3] = test system: Candida albicans; experiment: Antimicrobial activity against Candida albicans C128 isolate at 12.5 ug/ml after 24 hrs
How it was run: (§3)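 Growth-inhibition microplate test. Strains are grown on Sabouraud-chloramphenicol agar for 48 h at 30 °C, and inoculum is added to RPMI-1640 containing compound at a final 100–6.25, with DMSO ≤2%. Each strain has a growth control (same DMSO, no compound) and a sterility control.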

[4] = test system: Candida parapsilosis; experiment: Antimicrobial activity against Candida parapsilosis C124 isolate at 12.5 ug/ml after 24 hrs; conditions: Lodderomyces parapsilosis; how it was run: as §1
[5] = test system: Cryptococcus neoformans; experiment: Antimicrobial activity against Cryptococcus neoformans IM 031706 isolate at 25 ug/ml after 48 hrs; how it was run: as §1
[6] = test system: Pichia kudriavzevii; experiment: Antimicrobial activity against Candida krusei C117 isolate at 6.25 ug/ml after 24 hrs; how it was run: as §1
[7] = test system: Cryptococcus neoformans; experiment: Antimicrobial activity against Cryptococcus neoformans IM 972751 isolate at 12.5 ug/ml after 48 hrs; how it was run: as §2
[8] = test system: Candida albicans; experiment: Antimicrobial activity against Candida albicans ATCC 10231 at 100 ug/ml after 24 hrs; conditions: ATCC 10231, 24 h; how it was run: as §3
[9] = test system: Candida albicans; experiment: Antimicrobial activity against Candida albicans C126 isolate at 100 ug/ml after 24 hrs; how it was run: as §3
[10] = test system: Candida albicans; experiment: Antifungal activity against Candida albicans ATCC 10231 after 48 hrs by broth microdilution technique; conditions: ATCC 10231, 48 h
How it was run: (§4)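 CLSI broth microdilution: M-27 A2 for yeasts and M-38 A for filamentous fungi. Medium is RPMI-1640 buffered to pH 7.0 with MOPS. Compound is diluted twofold from 250 to 0.98, final DMSO ≤2%. Inoculum is 1–5 × 10³ CFU/mL. Plates are incubated at 35 °C in a moist, dark chamber and read visually at 48 h. MIC100 is the lowest concentration giving total growth inhibition versus drug-free control.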

[11] = test system: Cryptococcus neoformans; experiment: Antimicrobial activity against Cryptococcus neoformans IM 961951 isolate at 6.25 ug/ml after 48 hrs; how it was run: as §2
[12] = test system: Candida albicans; experiment: Antimicrobial activity against Candida albicans C129 isolate at 100 ug/ml after 24 hrs; how it was run: as §3
[13] = test system: Cryptococcus neoformans; experiment: Antimicrobial activity against Cryptococcus neoformans IM 983040 isolate at 25 ug/ml after 48 hrs; how it was run: as §2
[14] = test system: Candida albicans; experiment: Antimicrobial activity against Candida albicans C126 isolate at 25 ug/ml after 24 hrs; how it was run: as §3
[15] = test system: Candida albicans; experiment: Antimicrobial activity against Candida albicans C126 isolate at 12.5 ug/ml after 24 hrs; how it was run: as §3
[16] = test system: Cryptococcus neoformans; experiment: Antimicrobial activity against Cryptococcus neoformans IM 983036 isolate at 6.25 ug/ml after 48 hrs; how it was run: as §2
[17] = test system: Cryptococcus neoformans; experiment: Antimicrobial activity against Cryptococcus neoformans ATCC 32264 at 100 ug/ml after 48 hrs; conditions: ATCC 32264, 48 h; how it was run: as §1
[18] = test system: Cryptococcus neoformans; experiment: Antimicrobial activity against Cryptococcus neoformans IM 00319 isolate at 100 ug/ml after 48 hrs; how it was run: as §1
[19] = test system: Nakaseomyces glabratus; experiment: Antimicrobial activity against Candida glabrata C115 isolate at 25 ug/ml after 24 hrs; how it was run: as §1
[20] = test system: Cryptococcus neoformans; experiment: Antimicrobial activity against Cryptococcus neoformans IM 031706 isolate at 12.5 ug/ml after 48 hrs; how it was run: as §1
[21] = test system: Cryptococcus neoformans; experiment: Antimicrobial activity against Cryptococcus neoformans IM 042074 isolate at 50 ug/ml after 48 hrs; how it was run: as §1
[22] = test system: Candida albicans; experiment: Antimicrobial activity against Candida albicans C126 isolate at 6.25 ug/ml after 24 hrs; how it was run: as §3
[23] = test system: Cryptococcus neoformans; experiment: Antimicrobial activity against Cryptococcus neoformans IM 983040 isolate at 50 ug/ml after 48 hrs; how it was run: as §2
[24] = test system: Cryptococcus neoformans; experiment: Antimicrobial activity against Cryptococcus neoformans IM 00319 isolate at 50 ug/ml after 48 hrs; how it was run: as §1
[25] = test system: Aspergillus flavus; experiment: Antifungal activity against Aspergillus flavus ATCC 9170 after 48 hrs by broth microdilution technique; conditions: ATCC 9170, 48 h; how it was run: as §4
[26] = test system: Cryptococcus neoformans; experiment: Antimicrobial activity against Cryptococcus neoformans IM 031706 isolate at 50 ug/ml after 48 hrs; how it was run: as §1
[27] = test system: Cryptococcus neoformans; experiment: Antimicrobial activity against Cryptococcus neoformans IM 961951 isolate at 25 ug/ml after 48 hrs; how it was run: as §2
[28] = test system: Candida albicans; experiment: Antimicrobial activity against Candida albicans C127 isolate at 6.25 ug/ml after 24 hrs; conditions: C127, 24 h; how it was run: as §3
[29] = test system: Cryptococcus neoformans; experiment: Antimicrobial activity against Cryptococcus neoformans IM 983036 isolate at 12.5 ug/ml after 48 hrs; how it was run: as §2
[30] = test system: Candida parapsilosis; experiment: Antimicrobial activity against Candida parapsilosis C124 isolate at 6.25 ug/ml after 24 hrs; conditions: Lodderomyces parapsilosis; how it was run: as §1
[31] = test system: Cryptococcus neoformans; experiment: Antimicrobial activity against Cryptococcus neoformans IM 031631 isolate at 100 ug/ml after 48 hrs; how it was run: as §1
[32] = test system: Cryptococcus neoformans; experiment: Antimicrobial activity against Cryptococcus neoformans IM 961951 isolate at 50 ug/ml after 48 hrs; how it was run: as §2
[33] = test system: Candida albicans; experiment: Antimicrobial activity against Candida albicans C129 isolate at 12.5 ug/ml after 24 hrs; how it was run: as §3
[34] = test system: Candida albicans; experiment: Antimicrobial activity against Candida albicans C126 isolate at 50 ug/ml after 24 hrs; how it was run: as §3
[35] = test system: Cryptococcus neoformans; experiment: Antimicrobial activity against Cryptococcus neoformans IM 052470 isolate at 6.25 ug/ml after 48 hrs; how it was run: as §1
[36] = test system: Cryptococcus neoformans; experiment: Antimicrobial activity against Cryptococcus neoformans IM 052470 isolate at 25 ug/ml after 48 hrs; how it was run: as §1
[37] = test system: Candida tropicalis; experiment: Antimicrobial activity against Candida tropicalis C131 isolate at 50 ug/ml after 24 hrs; how it was run: as §1
[38] = test system: Candida albicans; experiment: Antimicrobial activity against Candida albicans C129 isolate at 6.25 ug/ml after 24 hrs; how it was run: as §3
[39] = test system: Candida albicans; experiment: Antimicrobial activity against Candida albicans C127 isolate at 12.5 ug/ml after 24 hrs; conditions: C127, 24 h; how it was run: as §3
[40] = test system: Candida albicans; experiment: Antimicrobial activity against Candida albicans C130 isolate at 100 ug/ml after 24 hrs; how it was run: as §3
[41] = test system: Cryptococcus neoformans; experiment: Antimicrobial activity against Cryptococcus neoformans IM 972724 isolate at 25 ug/ml after 48 hrs; how it was run: as §2
[42] = test system: Cryptococcus neoformans; experiment: Antimicrobial activity against Cryptococcus neoformans ATCC 32264 at 6.25 ug/ml after 48 hrs; conditions: ATCC 32264, 48 h; how it was run: as §1
[43] = test system: Cryptococcus neoformans; experiment: Antimicrobial activity against Cryptococcus neoformans IM 031631 isolate at 12.5 ug/ml after 48 hrs; how it was run: as §1
[44] = test system: Pichia kudriavzevii; experiment: Antimicrobial activity against Candida krusei C117 isolate at 100 ug/ml after 24 hrs; how it was run: as §1

Work on `Cc1cc(-c2ccncc2)nc2ccccc12` yielded an inhibition at 50 µg/mL [1] of 75%, an inhibition at 50 µg/mL [2] of 69% and an inhibition at 12.5 µg/mL [3] of 0%. For the same compound, the inhibition at 12.5 µg/mL [4] was 0%, the inhibition at 25 µg/mL [5] was 57% and the inhibition at 6.25 µg/mL [6] was 0%. It also gave an inhibition at 12.5 µg/mL [7] of 0%, an inhibition at 100 µg/mL [8] of 100% and an inhibition at 100 µg/mL [9] of 69%. For the same compound, the MIC [10] was 100 mg/L (≈ 454 µM), the inhibition at 6.25 µg/mL [11] was 4% and the inhibition at 100 µg/mL [12] was 85%. The inhibition at 25 µg/mL [13] was 12%, the inhibition at 25 µg/mL [14] was 0% and the inhibition at 12.5 µg/mL [15] was 0%. For the same compound, the inhibition at 6.25 µg/mL [16] was 0%, the inhibition at 100 µg/mL [17] was 100% and the inhibition at 100 µg/mL [18] was 92%. For the same compound, the inhibition at 25 µg/mL [19] was 4%, the inhibition at 12.5 µg/mL [20] was 41% and the inhibition at 50 µg/mL [21] was 87%. The inhibition at 6.25 µg/mL [22] was 0%, the inhibition at 50 µg/mL [23] was 34% and the inhibition at 50 µg/mL [24] was 80%. It also gave an MIC [25] of 100 mg/L (≈ 454 µM), an inhibition at 50 µg/mL [26] of 69% and an inhibition at 25 µg/mL [27] of 78%. The inhibition at 6.25 µg/mL [28] was 0%, the inhibition at 12.5 µg/mL [29] was 20% and the inhibition at 6.25 µg/mL [30] was 0%. The inhibition at 100 µg/mL [31] was 100%, the inhibition at 50 µg/mL [32] was 89% and the inhibition at 12.5 µg/mL [33] was 3%. The inhibition at 50 µg/mL [34] was 32%, the inhibition at 6.25 µg/mL [35] was 0% and the inhibition at 25 µg/mL [36] was 53%. It also gave an inhibition at 50 µg/mL [37] of 75%, an inhibition at 6.25 µg/mL [38] of 0% and an inhibition at 12.5 µg/mL [39] of 0%. It also gave an inhibition at 100 µg/mL [40] of 84%, an inhibition at 25 µg/mL [41] of 8% and an inhibition at 6.25 µg/mL [42] of 83%. The inhibition at 12.5 µg/mL [43] was 36% and the inhibition at 100 µg/mL [44] was 66%.
`c1ccc(-c2ccc3ccccc3n2)cc1` [2-PHENYLQUINOLINE] showed an inhibition at 50 µg/mL [1] of 34%, an inhibition at 50 µg/mL [2] of 12% and an inhibition at 25 µg/mL [5] of 17%. The inhibition at 12.5 µg/mL [7] was 0%, the inhibition at 100 µg/mL [8] was 0% and the MIC [10] was 250 mg/L (≈ 1220 µM). It also gave an inhibition at 6.25 µg/mL [11] of 0%, an inhibition at 25 µg/mL [13] of 13% and an inhibition at 6.25 µg/mL [16] of 0%. The inhibition at 100 µg/mL [17] was 100%, the inhibition at 100 µg/mL [18] was 47% and the inhibition at 12.5 µg/mL [20] was 0%. It also gave an inhibition at 50 µg/mL [21] of 77%, an inhibition at 50 µg/mL [23] of 29% and an inhibition at 50 µg/mL [24] of 34%. The MIC [25] was over 250 mg/L, the inhibition at 50 µg/mL [26] was 46% and the inhibition at 25 µg/mL [27] was 10%. For the same compound, the inhibition at 12.5 µg/mL [29] was 0%, the inhibition at 100 µg/mL [31] was 74% and the inhibition at 50 µg/mL [32] was 32%. It also gave an inhibition at 6.25 µg/mL [35] of 0%, an inhibition at 25 µg/mL [36] of 35% and an inhibition at 25 µg/mL [41] of 35%. For the same compound, the inhibition at 6.25 µg/mL [42] was 0% and the inhibition at 12.5 µg/mL [43] was 5%.
